Source: ChEMBL document CHEMBL1143709, “Human and rat monoamine oxidase-A are differentially inhibited by (S)-4-alkylthioamphetamine derivatives: insights from molecular modeling studies” (Bioorg Med Chem, 2007)

Experiments:
[1] = target: T1, Amine oxidase [flavin-containing] A (Homo sapiens, UniProt P21397); assay: Inhibition of human recombinant MAOA expressed in Pichia pastoris
T1 sequence (P21397 whole entry): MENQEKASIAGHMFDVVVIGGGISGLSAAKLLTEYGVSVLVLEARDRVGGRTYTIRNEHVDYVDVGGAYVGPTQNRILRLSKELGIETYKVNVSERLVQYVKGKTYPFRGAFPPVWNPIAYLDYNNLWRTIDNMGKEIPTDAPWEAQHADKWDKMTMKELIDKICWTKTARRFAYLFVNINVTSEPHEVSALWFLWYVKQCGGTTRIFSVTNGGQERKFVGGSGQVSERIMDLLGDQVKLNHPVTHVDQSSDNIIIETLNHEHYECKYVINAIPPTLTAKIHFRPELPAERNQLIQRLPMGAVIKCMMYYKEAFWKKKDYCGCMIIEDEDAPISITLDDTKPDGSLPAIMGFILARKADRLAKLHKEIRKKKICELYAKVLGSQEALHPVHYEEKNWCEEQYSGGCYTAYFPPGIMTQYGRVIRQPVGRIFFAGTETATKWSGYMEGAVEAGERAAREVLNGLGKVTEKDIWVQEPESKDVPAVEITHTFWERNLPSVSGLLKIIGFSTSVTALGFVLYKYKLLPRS
In short: (§1)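 Purified recombinant enzyme desalted on Sephadex G-25 into 50 mM potassium phosphate pH 7.5 with 0.8% β-octyl-glucoside. Activity was read spectrophotometrically with and without inhibitor in 50 mM HEPES pH 7.5 with 0.5% reduced Triton X-100 at 25°C. Substrates were kynuramine for MAO-A and benzylamine for MAO-B.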

[2] = target: T2, Amine oxidase [flavin-containing] B (Homo sapiens, UniProt P27338); assay: Inhibition of human recombinant MAOB expressed in Pichia pastoris; in short: as §1
T2 sequence (P27338 whole entry): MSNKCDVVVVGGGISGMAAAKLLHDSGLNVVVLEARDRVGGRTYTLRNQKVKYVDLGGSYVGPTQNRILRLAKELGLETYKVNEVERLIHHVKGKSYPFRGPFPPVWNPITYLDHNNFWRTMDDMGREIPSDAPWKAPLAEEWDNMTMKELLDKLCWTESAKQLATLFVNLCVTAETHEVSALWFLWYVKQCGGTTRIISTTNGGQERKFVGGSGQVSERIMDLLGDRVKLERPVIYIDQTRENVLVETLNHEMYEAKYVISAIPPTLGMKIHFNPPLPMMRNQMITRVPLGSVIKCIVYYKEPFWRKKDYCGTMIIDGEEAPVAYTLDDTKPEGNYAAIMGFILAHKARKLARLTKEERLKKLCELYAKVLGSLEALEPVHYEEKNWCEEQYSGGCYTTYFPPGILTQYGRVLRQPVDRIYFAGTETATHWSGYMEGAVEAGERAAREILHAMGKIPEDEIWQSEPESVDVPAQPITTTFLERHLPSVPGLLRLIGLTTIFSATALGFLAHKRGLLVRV

[3] = target: T3, Amine oxidase [flavin-containing] B (Rattus norvegicus, UniProt P19643); assay: Inhibition of rat brain MAOB
T3 sequence (P19643 whole entry): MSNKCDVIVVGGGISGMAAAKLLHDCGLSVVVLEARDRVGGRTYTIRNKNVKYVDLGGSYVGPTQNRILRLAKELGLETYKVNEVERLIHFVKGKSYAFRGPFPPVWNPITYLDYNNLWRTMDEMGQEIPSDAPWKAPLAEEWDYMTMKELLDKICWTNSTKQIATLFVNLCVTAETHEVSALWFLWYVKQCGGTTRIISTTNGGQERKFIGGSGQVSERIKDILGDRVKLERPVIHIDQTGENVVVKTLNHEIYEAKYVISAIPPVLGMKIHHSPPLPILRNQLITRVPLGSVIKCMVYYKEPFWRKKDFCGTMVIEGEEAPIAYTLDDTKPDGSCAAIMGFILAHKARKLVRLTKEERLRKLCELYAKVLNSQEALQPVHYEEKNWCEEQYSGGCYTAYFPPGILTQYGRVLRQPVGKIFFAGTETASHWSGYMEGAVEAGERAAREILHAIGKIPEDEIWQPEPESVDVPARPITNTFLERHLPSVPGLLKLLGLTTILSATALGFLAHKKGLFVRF
In short: (§2)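 Enzyme was a crude brain mitochondrial suspension from male Sprague–Dawley rats (180–220 g). Substrates were 5-HT 100 μM for MAO-A and DMAPEA 5 μM for MAO-B. Substrates and metabolites were measured by C18 reverse-phase HPLC with electrochemical detection. IC50 was taken from % inhibition versus -log concentration, at least two experiments in triplicate, mean ± SD. Ki came from Cheng-Prusoff.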

[4] = target: T4, Amine oxidase [flavin-containing] A (Rattus norvegicus, UniProt P21396); assay: Inhibition of rat brain MAOA; in short: as §2
T4 sequence (P21396 whole entry): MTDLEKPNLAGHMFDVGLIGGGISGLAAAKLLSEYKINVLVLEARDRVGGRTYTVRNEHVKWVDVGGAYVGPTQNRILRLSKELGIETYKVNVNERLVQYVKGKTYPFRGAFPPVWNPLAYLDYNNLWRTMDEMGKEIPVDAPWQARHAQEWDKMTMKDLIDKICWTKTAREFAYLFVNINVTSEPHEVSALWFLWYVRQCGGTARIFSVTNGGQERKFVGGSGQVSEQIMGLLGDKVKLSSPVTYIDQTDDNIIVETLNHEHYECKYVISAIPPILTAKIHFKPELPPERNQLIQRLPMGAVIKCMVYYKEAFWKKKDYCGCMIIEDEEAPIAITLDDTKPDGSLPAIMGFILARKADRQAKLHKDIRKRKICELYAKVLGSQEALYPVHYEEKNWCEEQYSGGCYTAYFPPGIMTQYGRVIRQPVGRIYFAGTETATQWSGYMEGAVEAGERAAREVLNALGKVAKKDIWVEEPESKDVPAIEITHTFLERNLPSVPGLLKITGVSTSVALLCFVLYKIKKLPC

SMILES	Ki [1]	Ki [2]	Ki [3]	Ki [4]
CCCSc1ccc(C[C@H](C)N)cc1	0.03 µM	14 µM	15000 µM	0.115 µM
CCSc1ccc(C[C@H](C)N)cc1	0.075 µM	> 100 µM	> 100 µM	0.054 µM
CCCCSc1ccc(C[C@H](C)N)cc1	0.022 µM	4.58 µM	8.92 µM	0.392 µM
CSc1ccc(C[C@H](C)N)cc1	0.133 µM		> 100 µM	0.245 µM
